The text below walks through data of ChEMBL document CHEMBL1128557, “Synthesis, antitumor activity, and chemical properties of silaplatin and related platinum (II) and platinum (IV) complexes derived from beta-silyl amines” (J Med Chem, 1995).

In assay [1] the test system is Mus musculus. In words: The compound was evaluated for the mean body weight change (BWC) in mice infected with cisplatin sensitive L1210 Leukemia (dose 40 mg/kg, ip),day 5. Further details: dose 40 mg/kg. The class given is functional, organism-based. In a few lines: (§1)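 CD2F1 mice implanted ip on day 0 with 10^5 L1210/0 (parent) leukemia cells, in groups of 6 or 10 (20 or 30 controls). Complexes given ip in saline plus Tween 80 on days 1, 5 and 9. BWC is the group mean weight change, day 5 minus day 1. MST is median survival and %ILS is calculated from MST, both from dying mice only, excluding day 30 survivors.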

In assay [2] the test system is Tumor Cell line. In words: Evaluated in vitro for the log10 molecular concentration that caused 50 % inhibition of tumor growth of 60 human tumor cell lines. It counts as functional, cell-based. An outline of the steps:
(§2)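 Cells preincubated 24 h, then exposed to the agent at five 10-fold dilutions (0.01–100 μM for the platinum complexes) for 48 h. Cells fixed in situ and stained; solubilized stain read spectrophotometrically. Panel of leukemia, non-small-cell lung, ovarian and renal lines. Log GI50 or TGI taken per cell line in one experiment, then averaged across lines.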

Assay [3] relates to Mus musculus. Kind of assay: The compound was evaluated for the median survival time (MST) in mice infected with cisplatin sensitive L1210 Leukemia (dose 80 mg/kg, ip), day 5. The class given is functional, organism-based. Further details: dose 80 mg/kg. In a few lines: as §1
The test system of assay [4] is Mus musculus. In words: The compound was evaluated for the mean body weight change (BWC) in mice infected with cisplatin sensitive L1210 Leukemia (dose 80 mg/kg, ip),day 5. It counts as functional, organism-based. Further details: dose 80 mg/kg. An outline of the steps: as §1
In assay [5] the test system is Tumor Cell line. In words: Evaluated in vitro for the log10 molecular concentration that caused […] tumor growth of 60 human tumor cell lines. The class given is functional, cell-based. In a few lines: as §2
Assay [6] relates to Mus musculus. Kind of assay: The compound was evaluated for the median survival time (MST) in mice infected with cisplatin sensitive L1210 Leukemia (dose 20 mg/kg, ip), day 5. Set-up: dose 20 mg/kg. The class given is functional, organism-based. An outline of the steps: as §1
Assay [7] has as its system Mus musculus. In words: The compound was evaluated for the median survival time (MST) in mice infected with cisplatin sensitive L1210 Leukemia (dose 10 mg/kg, ip), day 5. It counts as functional, organism-based. Further details: dose 10 mg/kg. An outline of the steps: as §1
Assay [8] deals with Mus musculus. Kind of assay: The compound was evaluated for the mean body weight change (BWC) in mice infected with cisplatin sensitive L1210 Leukemia (dose 20 mg/kg, ip),day 5. Further details: dose 20 mg/kg. The class given is functional, organism-based. An outline of the steps: as §1
Assay [9] concerns Mus musculus. In words: The compound was evaluated for the mean body weight change (BWC) in mice infected with cisplatin sensitive L1210 Leukemia (dose 40 mg/kg, ip),day 1. Further details: dose 40 mg/kg. It counts as functional, organism-based. In a few lines:
as §1

Assay [10] has as its system Mus musculus. In words: The compound was evaluated for the mean body weight change (BWC) in mice infected with cisplatin sensitive L1210 Leukemia (dose 10 mg/kg, ip),day 5. The class given is functional, organism-based. Further details: dose 10 mg/kg. In a few lines: as §1
Assay [11] relates to Mus musculus. Kind of assay: The compound was evaluated for the median survival time (MST) in mice infected with cisplatin sensitive L1210 Leukemia (dose 10 mg/kg, ip), day 1. It counts as functional, organism-based. Further details: dose 10 mg/kg. An outline of the steps:
as §1

In assay [12] the test system is Mus musculus. Kind of assay: The compound was evaluated for the mean body weight change (BWC) in mice infected with cisplatin sensitive L1210 Leukemia (dose 80 mg/kg, ip),day 1. The class given is functional, organism-based. Set-up: dose 80 mg/kg. In a few lines: as §1
Assay [13] concerns Mus musculus. Kind of assay: The compound was evaluated for the mean body weight change (BWC) in mice infected with cisplatin sensitive L1210 Leukemia (dose 10 mg/kg, ip),day 1. The class given is functional, organism-based. Further details: dose 10 mg/kg. In a few lines:
as §1

Assay [14] deals with Mus musculus. Kind of assay: The compound was evaluated for the median survival time (MST) in mice infected with cisplatin sensitive L1210 Leukemia (dose 40 mg/kg, ip), day 5. It counts as functional, organism-based. Set-up: dose 40 mg/kg. An outline of the steps: as §1
The subject of assay [15] is Mus musculus. Kind of assay: The compound was evaluated for the median survival time (MST) in mice infected with cisplatin sensitive L1210 Leukemia (dose 80 mg/kg, ip), day 1. It counts as functional, organism-based. Set-up: dose 80 mg/kg. In a few lines: as §1
The test system of assay [16] is Mus musculus. Kind of assay: The compound was evaluated for the median survival time (MST) in mice infected with cisplatin sensitive L1210 Leukemia (dose 40 mg/kg, ip), day 1. Further details: dose 40 mg/kg. The class given is functional, organism-based. In a few lines:
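On day 0, 10⁵ parent or cisplatin-resistant L1210 cells were implanted ip into CD2F1 mice, 6 or 10 per dose group (20 or 30 controls). Dosing was ip on days 1, 5 and 9 in saline plus Tween 80. Median survival time was taken from dying mice only, excluding day-30 survivors. Both sublines were tested concurrently.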

What is called GI50 is the concentration at which growth is held to half of that of the control. Low readings indicate greater sensitivity of the cells, high ones lower sensitivity of the cells. As usually defined, the TGI is the concentration at which net growth stops. Higher therefore signals less potent growth arrest. On to “[Bis(aminomethyl)dimethylsilane]tetrachloroplatinum(IV)”, for which the BWC in assay [1] is -1.3 g; in assay [4], -3.4 g; in [8] it was -0.6 g; in assay [9] it was -2.4 g; in assay [10], 0.1 g; in assay [12], -5 g. In [13], this substance displayed a BWC of 0 g. Besides, in assay [2], growth was halved (GI50) at 4.79 µM. Moreover, the MST in assay [3] came out at 10 days; in assay [6] it was 19 days; in assay [7], 15 days; in assay [11], 18.5 days; in assay [14], 21 days; in [15], 8.3 days. This substance gave an MST in [16] of 27 days. The TGI in assay [5] stood at 41.7 µM.
